MC4R antag cAMP – blocks human MC4R cAMP signaling; MC4R-expressing cells, MTII-stimulated cAMP, LANCE TR-FRET; inhibition, % at 6.5 µM; actives 0.48% (n = 360,000); AID 540295; P32245;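 active means inhibition above its plate's cutoff, the mean of tested wells on that plate plus 3 SD, cut at about 29% in these data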;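 further: 0% = Melanotan II alone and 100% = Melanotan II plus saturating MCL0020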
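Material: U2OS-MC4R stable cell line | Reagent: Melanotan II challenge after compound preincubation | Doses: One concentration, 6.5 µM nominal | Incubation: 30-min compound preincubation, 1-h Melanotan II challenge, 1-h detection, room temperature | Signal: TR-FRET cAMP assay | Replicates: One well per compound, no replicates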
m5-HT2A agonist – activates the mouse 5-HT2A serotonin receptor | P35363 | CHO-K1 mHTR2A beta-arrestin complementation, luminescence; percent of 30 µM serotonin response | activation, % at 7.6 µM | actives 0.66% (n = 360,000);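 active means activation above a run cutoff, the mean activation of all tested compounds plus 3 SD, cut at about 14% in these data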;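 further: 0% = plate median of compound wells and 100% = 30 µM serotonin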
Target sequence (P35363 whole entry, looked up): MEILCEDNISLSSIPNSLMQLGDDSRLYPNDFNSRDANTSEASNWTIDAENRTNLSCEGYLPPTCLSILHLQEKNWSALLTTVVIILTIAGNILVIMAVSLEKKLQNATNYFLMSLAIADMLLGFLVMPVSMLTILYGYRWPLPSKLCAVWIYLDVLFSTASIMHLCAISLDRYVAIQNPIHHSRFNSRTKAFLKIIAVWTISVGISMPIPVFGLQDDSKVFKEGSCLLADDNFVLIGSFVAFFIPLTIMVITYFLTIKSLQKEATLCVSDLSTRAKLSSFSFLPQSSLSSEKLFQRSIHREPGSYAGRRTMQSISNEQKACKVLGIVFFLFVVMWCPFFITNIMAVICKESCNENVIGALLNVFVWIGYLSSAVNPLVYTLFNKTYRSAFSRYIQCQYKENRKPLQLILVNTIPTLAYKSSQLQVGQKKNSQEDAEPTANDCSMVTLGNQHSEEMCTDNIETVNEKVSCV
EBI2 block – EBI2 (human) antagonism; P32249; EBI2 beta-arrestin recruitment, luminescence, 7a,25-OHC stimulated; inhibition, % at 5 µM; actives 0.81% (n = 360,000); in the data active means inhibition above about 38%;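 further: enzyme fragment complementation signal reports receptor beta-arrestin coupling in cells; 0% = agonist plus DMSO wells and 100% = wells without agonist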
MC4R barr agon – activates human MC4R beta-arrestin recruitment; AID 540308; U2OS MC4R beta-arrestin complementation, luminescence; percent of melanotan II response, DMSO zero; activation, % at 8.9 µM; actives 0.98% (n = 360,000);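 active means activation above a per-plate cutoff, the mean activation of sample wells on that plate plus 3 SD, cut at about 8% in these data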
MC4R barr ag – human MC4R beta-arrestin agonism confirmation. actives 31% (n = 2,400). shares compounds with MC4R barr agon. U2OS MC4R beta-arrestin recruitment, luminescence; scaled DMSO 0%, Melanotan II 100%. AID 602192. activation, % at 8.9 µM;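 active means mean activation across replicates above the hit cutoff set in the earlier primary screen, cut at about 8% in these data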
MOR DOR agonist – activates mu-delta opioid heterodimer, MC4R agonist counter-screen; shares compounds with MC4R barr agon; U2OS PathHunter beta-arrestin, beta-gal luminescence; percent of deltorphin B response, DMSO zero; activation, % at 9.2 µM; actives 5.8% (n = 2,400); AID 602194;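 active means mean activation across replicates exceeds the hit threshold derived in the earlier primary screen, cut at about 18% in these data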;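 further: 100% = deltorphin B at 0.9 µM final and 0% = DMSO alone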
Starred values were filed as active, the others as inactive; / = no result given; ! = a repeat was not active. Hits are enriched below; roughly 2.8% of the tested compounds scored in any of these assays.

SMILES	MC4R antag cAMP	m5-HT2A agonist	EBI2 block	MC4R barr agon	MC4R barr ag	MOR DOR agonist
O=C(COc1ccccc1)NC(=S)Nc1ccc2c3c(cccc13)CC2	13	0	-7	14*	1	3
COc1cccc(-c2ccc(C#N)c(SCC(=O)NCCc3cccc(Cl)c3)n2)c1	16	-4	15	13*	18*	20*
Nc1cc(Br)cc2c1[nH]c(=O)c1ccccc12	1	-1	0	1	/	/
COCCN(C(=O)COC(=O)CCCc1c[nH]c2ccccc12)c1c(N)n(Cc2ccccc2)c(=O)[nH]c1=O	3	7	-9	-1	/	/
CCCCN(CCCC)c1ccc(C(=O)c2ccccc2C(=O)O)c(O)c1	4	1	10	-1	/	/
O=c1[nH]c(SCCOc2cccc3ccccc23)nc2ccccc12	26	8	2	10*	0	4
CCOC(=O)c1ccc(-c2ccc(/C=C(\C#N)C(=O)NCc3cccs3)o2)cc1	-19	1	3	39*	27*	6
Cc1cccc(C(O)c2ncc(-c3ccc4ccccc4c3)[nH]2)c1C (stereo not given)	0	6	18	4	/	/
COc1cccc(-c2ccc(C#N)c(OC(=O)c3ccc(Cl)cc3)n2)c1	12	4	-10	-2	/	/
CC(C)(C)c1ccc(S(=O)(=O)NCCOCC(F)(F)C(F)F)cc1	-4	8	1	13*	1	13
O=C(Nc1nnc(CCc2ccccc2)s1)c1cccc(F)c1	8	4	-7	14*	1	5
Cc1cc(-n2c(C)cc(C(=O)CSc3nnnn3-c3ccc(Cl)cc3)c2C)no1	7	-2	22	20*	2	4
Cc1ccc(S(=O)(=O)N2CCN(C(=O)c3n[nH]c4ccccc34)CC2)cc1	-3	-8	1	-1	/	/
COc1ccc(/C=C2\SC(=S)N(CCCC(=O)Nc3ccc(O)cc3)C2=O)cc1	27	2	-2	17*	10*	2
CCn1c(COc2ccc3c(c2)OCO3)nnc1SCC(=O)c1ccc(Cl)cc1	-7	3	6	9.9*	2	4
COc1ccc(C(=O)CSc2nnc(-c3cc(C)cc(C)c3)o2)cc1	10	-2	5	9.8*	8	6
COCCN(C(=O)c1cccc(N2C(=O)CCC2=O)c1)c1nc(-c2ccc([N+](=O)[O-])cc2)cs1	-1	-4	26	-2	/	/
CCC(Cc1ccccc1)NC(=O)c1ccc2nc(N3CCOCC3)sc2c1 (stereo not given)	10	-3	1	1	/	/
COc1ccc2oc(C(=O)OCC(=O)NCc3ccccc3OC)c(C)c2c1	11	6	-2	21*	8	6
CC1CCN(C(=O)COC(=O)/C=C/c2ccco2)CC1	1	-5	-1	0	/	/
C/C(=N\N=C1\NC(=O)C(CC(=O)Nc2ccc(C)c(Cl)c2)S1)C(C)(C)C (stereo not given)	15	-5	-2	16*	5	5
COc1ccccc1NC(=O)Nc1nnc(Cc2ccccc2F)s1	2	0	8	3	/	/
Cc1cc(C)cc(OCC(=O)OC(C)C(=O)Nc2ccc(Cl)cn2)c1 (stereo not given)	13	-1	-2	-2	/	/
CCOc1ccc(C(=O)NC(=S)Nc2cccnc2)cc1	1	-4	-3	-2	/	/
O=C(CCN1C(=O)/C(=C\c2ccccc2)SC1=S)NNC(=O)c1cccnc1	1	0	3	21*	5	1
SMILES	MC4R antag cAMP	m5-HT2A agonist	EBI2 block	MC4R barr agon	MC4R barr ag	MOR DOR agonist
CC(C)(C)c1cc(C(=O)Nc2ccc(F)cc2)n(Cc2ccc(F)cc2)n1	4	3	0	9.6*	5	11
Cc1c(C(=O)Nc2ccc(C(F)(F)F)cc2)sc2ncn(CC(=O)N3CCN(c4ccccn4)CC3)c(=O)c12	-5	-7	-10	14*	5	9
CC(=O)N1CCOCC1c1cc(C(=O)Nc2ccccc2)no1 (stereo not given)	6	0	-8	1	/	/
C/C(=N/NC(=O)CNC(=O)c1ccc2c(c1)OCO2)c1ccc2c(c1)CCCC2	4	1	-6	12*	1	4
Cc1ccc(-c2nn3c(C)nnc3s2)cc1NC(=O)c1ccc(-c2cccc(Cl)c2)o1	2	-3	-5	13*	0	3
CCCCCCCCCCOC(=O)Cn1c(COc2ccc(OC)cc2)[n+](C)c2ccccc21	8	2	0	35*	19*	24*!
O=C1/C(=C\c2c(NCCOCCO)nc3ccccn3c2=O)SC(=S)N1Cc1ccco1	-2	2	9	10*	5	8
CSc1ccc(/C=C(/NC(=O)c2ccc(C)cc2)C(=O)Nc2cccc(C)c2)cc1	6	-1	-10	-2	/	/
CCCCCCCCCCOC(=O)Cn1c(COc2cccc(C)c2)[n+](C)c2ccccc21	-5	0	-6	19*	28*	15
CCc1ccc([C@@H]2CC=C(C(=O)O)[C@H](c3ccc(C(C)(C)C)cc3)N2S(=O)(=O)c2ccc(C)cc2)cc1	4	14	0	4	/	/
Cc1nn(-c2ccccc2)c(Cl)c1/C=N/Nc1nc2ccccc2[nH]1	-1	-8	14	12*	3	10
O=C(CC1c2ccccc2Oc2ccccc21)Nc1ccccc1F	4	2	15	11*	5	6
O=C(Cn1cc(S(=O)(=O)Cc2ccccc2)c2ccccc21)Nc1ccccc1	-6	1	-4	9.7*	-4	4
N#C/C(=C\c1cn(Cc2ccccc2)c2ccccc12)C(=O)NCc1ccco1	7	-5	9	17*	1	3
O=C(CSc1ccc(C(F)(F)F)cc1[N+](=O)[O-])Nc1ccc2ccccc2c1	-1	-4	-2	11*	8	6
CN(C)C1=NC[C@H](Cc2ccccc2)N1CC1CCCCCC1	5	-4	12	1	/	/
CCN(CC)S(=O)(=O)c1ccc(N2CCOCC2)c(NS(=O)(=O)c2ccc(Cl)s2)c1	5	-7	0	-3	/	/
N#C/C(=C\c1ccco1)C(=O)NCc1ccccc1	7	0	-2	-2	/	/
COC(=O)c1ccc2nc(-c3ccccc3)c(Cc3ccccc3OC)n2c1	/	-2	11	/	/	/
COc1cc(/C=N/N=C(/N)c2nonc2N)cc(Br)c1OCc1ccccc1C	25	-4	22	16*	6	3
